Laboratory results published in ChEMBL document CHEMBL1154716, “Synthesis of some new S-triazine based chalcones and their derivatives as potent antimicrobial agents” (2010).
Values after ≈ are worked out from the molar mass of the structure shown. Active and inactive are the calls of the source. The rule behind the calls is not given here.

Key:
Pseudomonas aeruginosa [1] = experiment: Antimicrobial activity against Pseudomonas aeruginosa at 1 umol/spot after 18 hrs by TLC-bioautographic method; type: functional
Outline: (§1)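 TLC bioautography. Samples are spotted on silica gel TLC plates, then sprayed with bacteria (1.0 × 10^5 cfu/ml) in tryptic soy broth. Plates are incubated 18 h at 37 C and sprayed with 3% aqueous p-iodonitrotetrazolium violet. After a further 3 h, growth is stopped with 70% EtOH. White zones on a pink background are scored as inhibition-zone diameter with standard errors.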

Staphylococcus aureus [2] = experiment: Antimicrobial activity against Staphylococcus aureus at 1 umol/disk after 24 hrs by disk diffusion assay; type: functional
Outline: (§2)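 Disc diffusion on 4 mm filter discs. Bacteria are grown overnight in LB at 28 C, then adjusted in saline to 1.0 × 10^5 cfu/ml. The suspension is mixed into top agar over peptone agar plates. Plates are incubated 24 h at 28 C, and growth-inhibition zone diameter is measured. Streptomycin and ampicillin controls are applied from a 1 mg/ml stock. Tests are done in duplicate.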

Micrococcus flavus [3] = experiment: Antimicrobial activity against Micrococcus flavus after 24 hrs by microdilution technique; type: functional
Outline: (§3)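 Broth microdilution in LB medium. Inoculum is 1.0 × 10^4 cfu per well, from a saline-adjusted suspension of 1.0 × 10^5 cfu/ml. Compounds are dissolved in DMSO. Incubated 24 h at 28 C. MIC is the lowest concentration with no visible growth under a binocular microscope. MBC is read by subculture into fresh broth for 72 h, with no growth taken as 99.5% kill. OD is read at 655 nm.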

Listeria monocytogenes [4] = experiment: Antimicrobial activity against Listeria monocytogenes after 24 hrs by microdilution technique; type: functional; outline: as §3
Bacillus cereus [5] = experiment: Antimicrobial activity against Bacillus cereus at 1 umol/disk after 24 hrs by disk diffusion assay; type: functional; outline: as §2
Enterobacter cloacae [6] = experiment: Antimicrobial activity against Enterobacter cloacae at 10 ug/disk after 24 hrs by disk diffusion assay; type: functional; outline: as §2
Micrococcus flavus [7] = experiment: Antimicrobial activity against Micrococcus flavus at 1 umol/spot after 18 hrs by TLC-bioautographic method; type: functional; outline: as §1
Staphylococcus aureus [8] = experiment: Antimicrobial activity against Staphylococcus aureus at 10 ug/disk after 24 hrs by disk diffusion assay; type: functional; outline: as §2
Pseudomonas aeruginosa [9] = experiment: Antimicrobial activity against Pseudomonas aeruginosa at 1 umol/disk after 24 hrs by disk diffusion assay; type: functional; outline: as §2
Escherichia coli [10] = experiment: Antimicrobial activity against Escherichia coli at 10 ug/disk after 24 hrs by disk diffusion assay; type: functional; outline: as §2
Escherichia coli [11] = experiment: Antimicrobial activity against Escherichia coli at 1 umol/disk after 24 hrs by disk diffusion assay; type: functional; outline: as §2
Bacillus cereus [12] = experiment: Antimicrobial activity against Bacillus cereus at 1 umol/spot after 18 hrs by TLC-bioautographic method; type: functional; outline: as §1
Salmonella typhimurium [13] = experiment: Antimicrobial activity against Salmonella Typhimurium after 24 hrs by microdilution technique; type: functional, Salmonella enterica subsp. enterica serovar Typhimurium; conditions: Salmonella enterica; outline: as §3
Salmonella typhimurium [14] = experiment: Antimicrobial activity against Salmonella Typhimurium at 1 umol/disk after 24 hrs by disk diffusion assay; type: functional, organism-based; conditions: Salmonella enterica subsp. enterica serovar Typhimurium; outline: as §2
Salmonella typhimurium [15] = experiment: Antimicrobial activity against Salmonella Typhimurium at 1 umol/spot after 18 hrs by TLC-bioautographic method; type: functional, Salmonella enterica subsp. enterica serovar Typhimurium; outline: as §1
Salmonella typhimurium [16] = experiment: Antimicrobial activity against Salmonella Typhimurium at 10 ug/disk after 24 hrs by disk diffusion assay; type: functional, organism-based; conditions: Salmonella enterica subsp. enterica serovar Typhimurium; outline: as §2
Listeria monocytogenes [17] = experiment: Antimicrobial activity against Listeria monocytogenes at 1 umol/disk after 24 hrs by disk diffusion assay; type: functional; outline: as §2
Bacillus cereus [18] = experiment: Antimicrobial activity against Bacillus cereus at 10 ug/disk after 24 hrs by disk diffusion assay; type: functional; outline: as §2
Listeria monocytogenes [19] = experiment: Antimicrobial activity against Listeria monocytogenes at 1 umol/spot after 18 hrs by TLC-bioautographic method; type: functional; outline: as §1
Escherichia coli [20] = experiment: Antimicrobial activity against Escherichia coli at 1 umol/spot after 18 hrs by TLC-bioautographic method; type: functional; outline: as §1
Staphylococcus aureus [21] = experiment: Antimicrobial activity against Staphylococcus aureus at 1 umol/spot after 18 hrs by TLC-bioautographic method; type: functional; outline: as §1
Staphylococcus aureus [22] = experiment: Antimicrobial activity against Staphylococcus aureus after 24 hrs by microdilution technique; type: functional; outline: as §3
Pseudomonas aeruginosa [23] = experiment: Antimicrobial activity against Pseudomonas aeruginosa at 10 ug/disk after 24 hrs by disk diffusion assay; type: functional; outline: as §2
Pseudomonas aeruginosa [24] = experiment: Antimicrobial activity against Pseudomonas aeruginosa after 24 hrs by microdilution technique; type: functional; outline: as §3
Enterobacter cloacae [25] = experiment: Antimicrobial activity against Enterobacter cloacae at 1 umol/disk after 24 hrs by disk diffusion assay; type: functional; outline: as §2
Micrococcus flavus [26] = experiment: Antimicrobial activity against Micrococcus flavus at 1 umol/disk after 24 hrs by disk diffusion assay; type: functional; outline: as §2
Bacillus cereus [27] = experiment: Antimicrobial activity against Bacillus cereus after 24 hrs by microdilution technique; type: functional; outline: as §3
Enterobacter cloacae [28] = experiment: Antimicrobial activity against Enterobacter cloacae after 24 hrs by microdilution technique; type: functional; outline: as §3
Listeria monocytogenes [29] = experiment: Antimicrobial activity against Listeria monocytogenes at 10 ug/disk after 24 hrs by disk diffusion assay; type: functional; outline: as §2
Enterobacter cloacae [30] = experiment: Antimicrobial activity against Enterobacter cloacae at 1 umol/spot after 18 hrs by TLC-bioautographic method; type: functional; outline: as §1
Micrococcus flavus [31] = experiment: Antimicrobial activity against Micrococcus flavus at 10 ug/disk after 24 hrs by disk diffusion assay; type: functional; outline: as §2
Escherichia coli [32] = experiment: Antimicrobial activity against Escherichia coli after 24 hrs by microdilution technique; type: functional; outline: as §3

CC(=O)N1N=C(c2ccc(Nc3nc(Nc4ccccc4)nc(Nc4ccccc4)n3)cc2)CC1c1ccc([N+](=O)[O-])cc1 (stereo not given)
inhibition zone (IZ) (Pseudomonas aeruginosa [1]): inactive
inhibition zone (IZ) (Staphylococcus aureus [2]): inactive
MBC (Micrococcus flavus [3]): 342 µM (≈ 200 µg/mL)
MIC (Micrococcus flavus [3]): 171 µM (≈ 100 µg/mL)
MBC (Listeria monocytogenes [4]): 684 µM (≈ 401 µg/mL)
MIC (Listeria monocytogenes [4]): 684 µM (≈ 401 µg/mL)
inhibition zone (IZ) (Bacillus cereus [5]): inactive
inhibition zone (IZ) (Enterobacter cloacae [6]): inactive
inhibition zone (IZ) (Micrococcus flavus [7]): 0.07 millimeter
inhibition zone (IZ) (Staphylococcus aureus [8]): inactive
inhibition zone (IZ) (Pseudomonas aeruginosa [9]): inactive
inhibition zone (IZ) (Escherichia coli [10]): inactive
inhibition zone (IZ) (Escherichia coli [11]): inactive
inhibition zone (IZ) (Bacillus cereus [12]): 0.1 millimeter
MBC (Salmonella typhimurium [13]): 684 µM (≈ 401 µg/mL)
MIC (Salmonella typhimurium [13]): 684 µM (≈ 401 µg/mL)
inhibition zone (IZ) (Salmonella typhimurium [14]): inactive
inhibition zone (IZ) (Salmonella typhimurium [15]): 0.1 millimeter
inhibition zone (IZ) (Salmonella typhimurium [16]): inactive
inhibition zone (IZ) (Listeria monocytogenes [17]): inactive
inhibition zone (IZ) (Bacillus cereus [18]): inactive
inhibition zone (IZ) (Listeria monocytogenes [19]): 0.09 millimeter
inhibition zone (IZ) (Escherichia coli [20]): inactive
inhibition zone (IZ) (Staphylococcus aureus [21]): inactive
MBC (Staphylococcus aureus [22]): 342 µM (≈ 200 µg/mL)
MIC (Staphylococcus aureus [22]): 171 µM (≈ 100 µg/mL)
inhibition zone (IZ) (Pseudomonas aeruginosa [23]): inactive
MBC (Pseudomonas aeruginosa [24]): 684 µM (≈ 401 µg/mL)
MIC (Pseudomonas aeruginosa [24]): 684 µM (≈ 401 µg/mL)
inhibition zone (IZ) (Enterobacter cloacae [25]): inactive
inhibition zone (IZ) (Micrococcus flavus [26]): 0.04 millimeter
MBC (Bacillus cereus [27]): 171 µM (≈ 100 µg/mL)
MIC (Bacillus cereus [27]): 85 µM (≈ 49.8 µg/mL)
MBC (Enterobacter cloacae [28]): 684 µM (≈ 401 µg/mL)
MIC (Enterobacter cloacae [28]): 684 µM (≈ 401 µg/mL)
inhibition zone (IZ) (Listeria monocytogenes [29]): inactive
inhibition zone (IZ) (Enterobacter cloacae [30]): 0.09 millimeter
zone of inhibition at 10 µg/disc (Micrococcus flavus [31]; read-out: IZ): 10 mm
MBC (Escherichia coli [32]): 342 µM (≈ 200 µg/mL)
MIC (Escherichia coli [32]): 171 µM (≈ 100 µg/mL)

Nc1nc(-c2ccc(Nc3nc(Nc4ccccc4)nc(Nc4ccccc4)n3)cc2)cc(-c2ccc([N+](=O)[O-])cc2)n1
inhibition zone (IZ) (Pseudomonas aeruginosa [1]): inactive
inhibition zone (IZ) (Staphylococcus aureus [2]): inactive
MBC (Micrococcus flavus [3]): 704 µM (≈ 400 µg/mL)
MIC (Micrococcus flavus [3]): 352 µM (≈ 200 µg/mL)
MBC (Listeria monocytogenes [4]): 704 µM (≈ 400 µg/mL)
MIC (Listeria monocytogenes [4]): 704 µM (≈ 400 µg/mL)
inhibition zone (IZ) (Bacillus cereus [5]): inactive
inhibition zone (IZ) (Enterobacter cloacae [6]): inactive
inhibition zone (IZ) (Micrococcus flavus [7]): 0.07 millimeter
inhibition zone (IZ) (Staphylococcus aureus [8]): inactive
inhibition zone (IZ) (Pseudomonas aeruginosa [9]): inactive
inhibition zone (IZ) (Escherichia coli [10]): inactive
inhibition zone (IZ) (Escherichia coli [11]): inactive
inhibition zone (IZ) (Bacillus cereus [12]): inactive
MBC (Salmonella typhimurium [13]): 704 µM (≈ 400 µg/mL)
MIC (Salmonella typhimurium [13]): 352 µM (≈ 200 µg/mL)
inhibition zone (IZ) (Salmonella typhimurium [14]): inactive
inhibition zone (IZ) (Salmonella typhimurium [15]; Salmonella enterica subsp. enterica serovar Typhimurium): inactive
inhibition zone (IZ) (Salmonella typhimurium [16]): inactive
inhibition zone (IZ) (Listeria monocytogenes [17]): inactive
inhibition zone (IZ) (Bacillus cereus [18]): inactive
inhibition zone (IZ) (Listeria monocytogenes [19]): 0.1 millimeter
inhibition zone (IZ) (Escherichia coli [20]): inactive
inhibition zone (IZ) (Staphylococcus aureus [21]): inactive
MBC (Staphylococcus aureus [22]): 352 µM (≈ 200 µg/mL)
MIC (Staphylococcus aureus [22]): 176 µM (≈ 100 µg/mL)
inhibition zone (IZ) (Pseudomonas aeruginosa [23]): inactive
MBC (Pseudomonas aeruginosa [24]): 704 µM (≈ 400 µg/mL)
MIC (Pseudomonas aeruginosa [24]): 352 µM (≈ 200 µg/mL)
inhibition zone (IZ) (Enterobacter cloacae [25]): inactive
inhibition zone (IZ) (Micrococcus flavus [26]): inactive
MBC (Bacillus cereus [27]): 352 µM (≈ 200 µg/mL)
MIC (Bacillus cereus [27]): 176 µM (≈ 100 µg/mL)
MBC (Enterobacter cloacae [28]): 352 µM (≈ 200 µg/mL)
MIC (Enterobacter cloacae [28]): 176 µM (≈ 100 µg/mL)
inhibition zone (IZ) (Listeria monocytogenes [29]): inactive
inhibition zone (IZ) (Enterobacter cloacae [30]): inactive
inhibition zone (IZ) (Micrococcus flavus [31]): inactive
MBC (Escherichia coli [32]): 352 µM (≈ 200 µg/mL)
MIC (Escherichia coli [32]): 176 µM (≈ 100 µg/mL)
